Measurements: ChEMBL document CHEMBL1133588 (J Med Chem, 2000)

Key:
Format in all cases: tissue-based
[1] = target: T1, Muscarinic acetylcholine receptor M1 (Rattus norvegicus, UniProt P08482); assay: Binding affinity at Muscarinic acetylcholine receptor M1 in Rat brain homogenate by [3H]pirenzepine displacement.
T1 sequence (P08482 whole entry): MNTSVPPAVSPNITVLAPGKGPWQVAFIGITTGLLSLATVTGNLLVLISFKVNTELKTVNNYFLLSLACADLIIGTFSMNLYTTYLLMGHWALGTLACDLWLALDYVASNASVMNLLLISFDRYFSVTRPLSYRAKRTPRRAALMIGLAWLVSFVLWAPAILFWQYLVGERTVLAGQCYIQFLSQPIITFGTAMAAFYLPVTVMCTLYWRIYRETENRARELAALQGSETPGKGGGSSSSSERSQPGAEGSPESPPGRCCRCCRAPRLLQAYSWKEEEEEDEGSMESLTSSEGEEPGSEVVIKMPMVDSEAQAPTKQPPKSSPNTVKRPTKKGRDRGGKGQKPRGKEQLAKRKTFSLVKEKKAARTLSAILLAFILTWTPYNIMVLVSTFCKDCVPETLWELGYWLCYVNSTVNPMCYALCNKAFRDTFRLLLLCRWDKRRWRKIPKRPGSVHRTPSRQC

[2] = target: T1, Muscarinic acetylcholine receptor M1; assay: Compound is tested for displacement of [3H]pirenzepine at […] in Rat brain homogenate.
How it was run: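 Whole rat brain minus cerebellum, homogenised in 10 mM Tris-HCl/320 mM sucrose pH 7.4; 10000g pellet. Binding in 10 mM Tris-HCl with 5 mM MgCl2, […], [3H]pirenzepine 3 nM final, 1 h at 37 °C. Competitor 0.01 nM–100 µM. Filtration through PEI-soaked GF/B filters. At least three experiments in triplicate; Ki from nonlinear curve fitting.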

[3] = target: Sodium-dependent dopamine transporter (Rattus norvegicus, UniProt P23977); assay: Displacement of [3H]WIN-35428 from the dopamine transporter in rat caudate putamen
Sodium-dependent dopamine transporter, sequence (P23977 whole entry): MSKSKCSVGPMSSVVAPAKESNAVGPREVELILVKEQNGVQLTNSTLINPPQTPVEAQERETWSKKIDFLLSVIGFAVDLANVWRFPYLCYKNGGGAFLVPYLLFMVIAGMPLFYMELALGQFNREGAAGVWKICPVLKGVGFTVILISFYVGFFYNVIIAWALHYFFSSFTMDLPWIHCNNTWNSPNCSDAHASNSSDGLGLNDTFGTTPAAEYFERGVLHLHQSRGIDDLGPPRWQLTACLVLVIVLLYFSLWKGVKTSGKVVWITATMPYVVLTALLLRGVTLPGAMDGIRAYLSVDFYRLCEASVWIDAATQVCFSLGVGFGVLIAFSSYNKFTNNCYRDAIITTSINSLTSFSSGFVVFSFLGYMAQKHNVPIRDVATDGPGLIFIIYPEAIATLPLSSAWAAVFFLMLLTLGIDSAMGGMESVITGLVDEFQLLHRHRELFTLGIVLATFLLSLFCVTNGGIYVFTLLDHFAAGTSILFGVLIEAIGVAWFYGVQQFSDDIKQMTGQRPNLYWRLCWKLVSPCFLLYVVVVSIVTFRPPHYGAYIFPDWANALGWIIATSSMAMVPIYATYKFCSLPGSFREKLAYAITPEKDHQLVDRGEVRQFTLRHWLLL
How it was run: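 Male Sprague-Dawley rat caudate putamen, fresh washed membranes in Krebs-HEPES pH 7.4, 0.5% w/v. Filtration on BSA-soaked GF/B filters. Three experiments in triplicate; Ki from nonlinear least-squares fitting of pooled replicates.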

Structure (SMILES)	Ki [1] [nM]	Ki [2] [nM]	Ki [3] [nM]
CCCCN1C2CCC1CC(OC(c1ccc(F)cc1)c1ccc(F)cc1)C2 (stereo not given)	399	–	–
Fc1ccc(CCCN2C3CCC2CC(OC(c2ccc(F)cc2)c2ccc(F)cc2)C3)cc1 (stereo not given)	–	686	–
Fc1ccc(CN2C3CCC2CC(OC(c2ccc(F)cc2)c2ccc(F)cc2)C3)cc1 (stereo not given)	–	1540	–
Fc1ccc(C(OC2CC3CCC(C2)N3)c2ccc(F)cc2)cc1 (stereo not given)	203	–	–
Fc1ccc(C(OC2CC3CCC(C2)N3Cc2cccc3ccccc23)c2ccc(F)cc2)cc1 (stereo not given)	1790	–	367
Fc1ccc(C(OC2CC3CCC(C2)N3CCCc2ccccc2)c2ccc(F)cc2)cc1 (stereo not given)	–	312	–
Fc1ccc(C(OC2CC3CCC(C2)N3Cc2ccccc2)c2ccc(F)cc2)cc1 (stereo not given)	–	1030	–
C=CCCN1C2CCC1CC(OC(c1ccc(F)cc1)c1ccc(F)cc1)C2 (stereo not given)	278	–	31.9
O=[N+]([O-])c1ccc(-c2ccc(COCCN3C4CCC3CC(OC(c3ccc(F)cc3)c3ccc(F)cc3)C4)cc2)cc1 (stereo not given)	–	460	–
CC[C@H](CN1C2CCC1CC(OC(c1ccc(F)cc1)c1ccc(F)cc1)C2)c1ccccc1 (stereo not given in full)	2360	–	228
C[C@@H](CN1C2CCC1CC(OC(c1ccc(F)cc1)c1ccc(F)cc1)C2)c1ccccc1 (stereo not given in full)	392	–	477
CC[C@@H](CN1C2CCC1CC(OC(c1ccc(F)cc1)c1ccc(F)cc1)C2)c1ccccc1 (stereo not given in full)	1440	–	400
C[C@H](CN1C2CCC1CC(OC(c1ccc(F)cc1)c1ccc(F)cc1)C2)c1ccccc1 (stereo not given in full)	1900	–	301
Fc1ccc(C(OC2CC3CCC(C2)N3Cc2ccc(Cl)c(Cl)c2)c2ccc(F)cc2)cc1 (stereo not given)	3880	–	392
CC(C)[C@H](N)CN1C2CCC1CC(OC(c1ccc(F)cc1)c1ccc(F)cc1)C2 (stereo not given in full)	4020	–	29.5
Fc1ccc(C(OC2CC3CCC(C2)N3C/C=C/c2ccccc2)c2ccc(F)cc2)cc1 (stereo not given)	–	401	86.4
Nc1ccc(CCCCN2[C@@H]3CC[C@H]2C[C@@H](OC(c2ccc(F)cc2)c2ccc(F)cc2)C3)cc1	134	–	–
O=[N+]([O-])c1ccc(CCCCN2[C@@H]3CC[C@H]2C[C@@H](OC(c2ccc(F)cc2)c2ccc(F)cc2)C3)cc1	299	–	–
NCCN1[C@@H]2CC[C@H]1C[C@@H](OC(c1ccc(F)cc1)c1ccc(F)cc1)C2	1250	–	13.9
Fc1ccc(C(O[C@H]2C[C@H]3CC[C@@H](C2)N3CCc2c[nH]c3ccccc23)c2ccc(F)cc2)cc1	–	3280	44.6
C=CCN1C2CCC1CC(OC(c1ccc(F)cc1)c1ccc(F)cc1)C2 (stereo not given)	177	–	–
CC(C)[C@@H](N)CN1C2CCC1CC(OC(c1ccc(F)cc1)c1ccc(F)cc1)C2 (stereo not given in full)	2180	–	56.4
Fc1ccc(C(OC2CC3CCC(C2)N3CC2CC2)c2ccc(F)cc2)cc1 (stereo not given)	–	257	–
